From PubChem BioAssay AID624017 (Broad Institute, 2012)
pIC50: −log10 of the molar value.

Tested on: ldlA[mSR-BI] cells, [3H]cholesterol efflux to HDL
Assay: free cholesterol efflux blockade in ldlA[mSR-BI] cells – [3H]cholesterol, powder samples, set 2, mechanism study for SR-BI HDL uptake inhibitor project, dose response (AID 624017)
How it was run: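 Dosing – 0.5% DMSO vehicle · Material – ldlA[mSR-BI] cells prelabelled with [3H]cholesterol · Incubation – 2-day label, 24 h equilibration, 1 h compound pretreatment, 2 h efflux · Signal – scintillation counting of medium and lysate [3H] · Probe or stimulus – HDL as cholesterol acceptor, 100 µg/mL final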

How did the pIC50 turn out when CC(C)NC(=O)Nc1ccc2c(c1)C(=O)N([C@H](C)CO)C[C@@H](C)[C@H](CN(C)S(=O)(=O)c1ccc(Cl)cc1)O2 was run?
Its pIC50 is 6.60.
